Results from different studies.
Compare with care: the assays were run in different laboratories.
EIF2AK4 S808G: eIF-2-alpha kinase GCN2 (EIF2AK4, Homo sapiens, UniProt Q9P2K8, S808G)
EIF2AK4 S808G C-terminal kinase domain: eIF-2-alpha kinase GCN2, C-terminal kinase domain (EIF2AK4, Homo sapiens, UniProt Q9P2K8, S808G)

| SMILES | target | test | conditions | remaining binding [%] |
| --- | --- | --- | --- | --- |
| Cc1cnn2ncc(-c3ccnc(N(C)C)n3)c2c1 | EIF2AK4 S808G | binding | 1 µM | 96 |
| CC(=O)N1CCC(c2ccc(C(=O)NC3=NCCN3)cc2C(F)(F)F)CC1 | EIF2AK4 S808G C-terminal kinase domain | cell-free assay, competition with immobilised ligand | 1 µM | 52 |
| c1cncc(-c2cccc(Nc3nccc(NC4CCCCC4)n3)c2)c1 | EIF2AK4 S808G C-terminal kinase domain | binding, competition with immobilised ligand | 10 µM | 100 |
| CCCOc1ccc([C@@H]2[C@@H](C(=O)O)[C@H](c3ccc4c(c3)OCO4)CN2CC(=O)Nc2c(CC)cccc2CC)cc1 | EIF2AK4 S808G C-terminal kinase domain | cell-free assay, competition with immobilised ligand | 1 µM | 100 |
| COc1cnc(Nc2cccc(S(N)(=O)=O)c2)nc1N1CCN(c2ccccc2)C(=O)C1 | EIF2AK4 S808G C-terminal kinase domain | binding, competition with immobilised ligand | 1 µM | 90 |
| O=C(c1ccc(Nc2ncc(Cl)c(-c3ccc(Cl)s3)n2)cc1)N1CCC(N2CCCC2)CC1 | EIF2AK4 S808G C-terminal kinase domain | binding, competition with immobilised ligand | 1 µM | 0.25 |
| CN1CCN(c2ccc(Nc3nccc(-c4cccc([N+](=O)[O-])c4)n3)cc2C(F)(F)F)CC1 | EIF2AK4 S808G | binding | 10 µM | 0.2 |
| CN(C)c1ncc(F)c(-c2cnn3ncccc23)n1 | EIF2AK4 S808G | binding | 1 µM | 100 |
| C=CC(=O)N1CCC(C(=O)NCC(=O)N2CCN(c3nc(-c4cnc(N)nc4C(F)F)nc(N4CCOCC4)n3)CC2)CC1 | EIF2AK4 S808G C-terminal kinase domain | binding, competition with immobilised ligand | 1 µM | 100 |
| O=C(NCCCN1CCOCC1)c1ccc(Nc2ncc(Cl)c(-c3ccc(Cl)s3)n2)cc1 | EIF2AK4 S808G C-terminal kinase domain | binding, competition with immobilised ligand | 1 µM | 0.35 |
| O=C(NCCCC1CCCCC1)c1ccc(CNC(=O)c2cnn(-c3ccccc3)c2C(F)(F)F)cc1 | EIF2AK4 S808G C-terminal kinase domain | cell-free assay, competition with immobilised ligand | 0.1 µM | 100 |
| O=C(NCCCN1CCOCC1)c1ccc(Nc2nccc(-c3cc4ccccc4s3)n2)cc1 | EIF2AK4 S808G C-terminal kinase domain | binding, competition with immobilised ligand | 1 µM | 15 |
| CN(c1nccc(-c2cnn3ncccc23)n1)C1CC1 | EIF2AK4 S808G | binding | 1 µM | 69 |
| O=C(NCc1ncc(C(F)(F)F)cc1Cl)c1ccc2c(c1)C1(CCS(=O)(=O)CC1)[C@@H](C1CC1)N2S(=O)(=O)c1ccc(F)cc1 | EIF2AK4 S808G C-terminal kinase domain | cell-free assay, competition with immobilised ligand | 1 µM | 100 |
| O=C(NCC1CCOCC1)c1n[nH]cc1NC(=O)c1c(F)cccc1F | EIF2AK4 S808G C-terminal kinase domain | binding, competition with immobilised ligand | 1 µM | 100 |
| CN(C)c1nccc(-c2cnc3ncccn23)n1 | EIF2AK4 S808G | binding | 1 µM | 99 |
| C[C@@H](c1cccc(C#N)c1)n1cc(Cl)cc(C(N)=O)c1=N | EIF2AK4 S808G C-terminal kinase domain | cell-free assay, competition with immobilised ligand | 1 µM | 50 |
| CN(CCCC(F)(F)F)c1nccc(-c2cnn3ncccc23)n1 | EIF2AK4 S808G | binding | 1 µM | 99 |
| Cn1nc(C(F)(F)F)cc1-c1cnc(N2CCc3cc(S(=O)(=O)Nc4c(F)cc(Cl)cc4F)cc(N4CCCC4=O)c32)nc1 | EIF2AK4 S808G C-terminal kinase domain | cell-free assay, competition with immobilised ligand | 1 µM | 100 |
| C[C@@H]1CCN(c2nccc(-c3cnn4ncccc34)n2)C1 | EIF2AK4 S808G | binding | 1 µM | 78 |
| O=S(=O)(NC1CCC(c2cc(F)ccc2F)(S(=O)(=O)c2ccc(Cl)cc2)CC1)C(F)(F)F (centres unmarked) | EIF2AK4 S808G C-terminal kinase domain | cell-free assay, competition with immobilised ligand | 1 µM | 100 |
| N[C@@H]1CCN(c2nccc(-c3cnn4ncccc34)n2)C1 | EIF2AK4 S808G | binding | 1 µM | 100 |
| CNC(=O)[C@@H]1CC[C@@H](n2c(-c3ccc4cnccc4c3)nc3ccc(C(=O)NCc4cccc(C(N)=O)c4)cc32)C1 | EIF2AK4 S808G C-terminal kinase domain | binding, competition with immobilised ligand | 1 µM | 82 |
